Data: ChEMBL document CHEMBL1126291 (J Med Chem, 1992)

Experiments:
Format in all cases: functional
Leishmania donovani [1] = test: Growth inhibition of Leishmania donovani promastigotes by the compound at 1.3 uM
Outline: (§1)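 Seeded at 0.5 × 10^6 cells per well. Compounds added a few hours later in water. Cells counted by hemacytometer after 3 days, against untreated cultures. Duplicates.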

Leishmania donovani [2] = test: Growth inhibition of Leishmania donovani promastigotes by the compound at […]; details: for inhibition at […]: Leishmania donovani
Leishmania donovani [3] = test: Growth inhibition of Leishmania donovani promastigotes by the compound at 14 uM; outline: as §1

Compound | inhibition at […] (Leishmania donovani [2]) [%] | inhibition at 14 µM (Leishmania donovani [3]) [%] | further results
Nc1ncnc2c1ncn2[C@@H]1O[C@H](C[C@H](N)CC[C@H](N)C(=O)O)[C@@H](O)[C@H]1O | 34 | – | inhibition at 1.3 µM (Leishmania donovani [1]): 91%
NC(CC[C@H](N)C(=O)O)C[C@H]1OC(N2CCC(=O)NC2=O)[C@H](O)[C@@H]1O (stereo partly specified) | – | 19 | –
NC(CC[C@H](N)C(=O)O)C[C@H]1OC(n2ccc(=O)[nH]c2=O)[C@H](O)[C@@H]1O (stereo partly specified) | – | 20 | –
Nc1ncnc2c1ncn2[C@@H]1O[C@H](C[C@@H](N)CC[C@H](N)C(=O)O)[C@@H](O)[C@H]1O (stereo in doubt; form 1) [SINEFUNGIN] | 100 | – | –
Nc1ncnc2c1ncn2[C@@H]1O[C@H](C[C@@H](N)CC[C@H](N)C(=O)O)[C@@H](O)[C@H]1O (stereo in doubt; form 2) [SINEFUNGIN] | – | – | Inhibition (Leishmania donovani [2]): 88%
